Reference: PMC4832308 (Cancer, 2015)

System: patients with advanced solid tumors or multiple myeloma
Assay: phase 1 dose escalation: safety, tolerability, DLT, MTD
Type: in vivo, human
Summary of the method: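 Modified accelerated titration from 7.5 mg, oral daily in 28-day cycles. Single-patient cohorts used 100% increments until the first drug-related grade ≥2 toxicity, then 6-patient cohorts used ~50% steps. A dose with ≥2 DLTs was nontolerated. MTD was the last lower dose with 0–1 of 6 DLTs in cycle 1. Adverse events were graded by NCI CTCAE version 4.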

CO[C@H]1CC[C@H](N2C(=O)CNc3ncc(-c4ccc(C(C)(C)O)nc4)nc32)CC1 [CC‐223]
Dyspnea (treatment‐related AE) (45 mg, Any Grade): 1 (11) n (%) | Fatigue (treatment‐related AE) (45 mg, Any Grade): 5 (56) n (%) | Hyperglycemia (treatment‐related AE) (45 mg, Any Grade): 4 (44) n (%) | Increased glycosylated hemoglobin (treatment‐related AE) (45 mg, Any Grade): 2 (22) n (%) | Mucositis (treatment‐related AE) (45 mg, Any Grade): 3 (33) n (%) | Nausea (treatment‐related AE) (45 mg, Any Grade): 6 (67) n (%) | Pruritus (treatment‐related AE) (45 mg, Any Grade): 2 (22) n (%) | Rash (treatment‐related AE) (45 mg, Any Grade): 2 (22) n (%) | Rash pruritic (treatment‐related AE) (45 mg, Any Grade): 0 n (%) | Thrombocytopenia (treatment‐related AE) (45 mg, Any Grade): 2 (22) n (%) | Vomiting (treatment‐related AE) (45 mg, Any Grade): 2 (22) n (%) | Arthralgia (treatment‐related AE) (45 mg, Grade ≥3): 0 n (%) | Asthenia (treatment‐related AE) (45 mg, Grade ≥3): 0 n (%) | Decreased appetite (treatment‐related AE) (45 mg, Grade ≥3): 0 n (%) | Diarrhea (treatment‐related AE) (45 mg, Grade ≥3): 0 n (%) | Dry mouth (treatment‐related AE) (45 mg, Grade ≥3): 0 n (%) | Dysgeusia (treatment‐related AE) (45 mg, Grade ≥3): 0 n (%) | Dyspnea (treatment‐related AE) (45 mg, Grade ≥3): 0 n (%) | Fatigue (treatment‐related AE) (45 mg, Grade ≥3): 1 (11) n (%) | Hyperglycemia (treatment‐related AE) (45 mg, Grade ≥3): 1 (11) n (%) | Increased glycosylated hemoglobin (treatment‐related AE) (45 mg, Grade ≥3): 0 n (%) | Mucositis (treatment‐related AE) (45 mg, Grade ≥3): 0 n (%) | Nausea (treatment‐related AE) (45 mg, Grade ≥3): 0 n (%) | Pruritus (treatment‐related AE) (45 mg, Grade ≥3): 0 n (%) | Rash (treatment‐related AE) (45 mg, Grade ≥3): 1 (11) n (%) | Rash pruritic (treatment‐related AE) (45 mg, Grade ≥3): 0 n (%) | Thrombocytopenia (treatment‐related AE) (45 mg, Grade ≥3): 0 n (%) | Vomiting (treatment‐related AE) (45 mg, Grade ≥3): 0 n (%) | Dose interruptions (60 mg): 7 | Dose reductions (60 mg): 5 | Arthralgia (treatment‐related AE) (60 mg, Any Grade): 2 (29) n (%) | Asthenia (treatment‐related AE) (60 mg, Any Grade): 3 (43) n (%) | Decreased appetite (treatment‐related AE) (60 mg, Any Grade): 2 (29) n (%) | Diarrhea (treatment‐related AE) (60 mg, Any Grade): 5 (71) n (%) | Dry mouth (treatment‐related AE) (60 mg, Any Grade): 0 n (%) | Dysgeusia (treatment‐related AE) (60 mg, Any Grade): 1 (14) n (%) | Dyspnea (treatment‐related AE) (60 mg, Any Grade): 1 (14) n (%) | Fatigue (treatment‐related AE) (60 mg, Any Grade): 7 (100) n (%) | Hyperglycemia (treatment‐related AE) (60 mg, Any Grade): 4 (57) n (%) | Increased glycosylated hemoglobin (treatment‐related AE) (60 mg, Any Grade): 2 (29) n (%) | Mucositis (treatment‐related AE) (60 mg, Any Grade): 5 (71) n (%) | Nausea (treatment‐related AE) (60 mg, Any Grade): 3 (43) n (%) | Pruritus (treatment‐related AE) (60 mg, Any Grade): 0 n (%) | Rash (treatment‐related AE) (60 mg, Any Grade): 3 (43) n (%) | Rash pruritic (treatment‐related AE) (60 mg, Any Grade): 2 (29) n (%) | Thrombocytopenia (treatment‐related AE) (60 mg, Any Grade): 0 n (%) | Vomiting (treatment‐related AE) (60 mg, Any Grade): 5 (71) n (%) | Arthralgia (treatment‐related AE) (60 mg, Grade ≥3): 1 (14) n (%) | Asthenia (treatment‐related AE) (60 mg, Grade ≥3): 0 n (%) | Decreased appetite (treatment‐related AE) (60 mg, Grade ≥3): 0 n (%) | Diarrhea (treatment‐related AE) (60 mg, Grade ≥3): 1 (14) n (%) | Dry mouth (treatment‐related AE) (60 mg, Grade ≥3): 0 n (%) | Dysgeusia (treatment‐related AE) (60 mg, Grade ≥3): 0 n (%) | Dyspnea (treatment‐related AE) (60 mg, Grade ≥3): 0 n (%) | Fatigue (treatment‐related AE) (60 mg, Grade ≥3): 1 (14) n (%) | Hyperglycemia (treatment‐related AE) (60 mg, Grade ≥3): 2 (29) n (%) | Increased glycosylated hemoglobin (treatment‐related AE) (60 mg, Grade ≥3): 0 n (%) | Mucositis (treatment‐related AE) (60 mg, Grade ≥3): 2 (29) n (%) | Nausea (treatment‐related AE) (60 mg, Grade ≥3): 0 n (%) | Pruritus (treatment‐related AE) (60 mg, Grade ≥3): 0 n (%) | Rash (treatment‐related AE) (60 mg, Grade ≥3): 1 (14) n (%) | Rash pruritic (treatment‐related AE) (60 mg, Grade ≥3): 2 (29) n (%) | Thrombocytopenia (treatment‐related AE) (60 mg, Grade ≥3): 0 n (%) | Vomiting (treatment‐related AE) (60 mg, Grade ≥3): 0 n (%) | Arthralgia (treatment‐related AE) (Overall (N = 28), Any Grade): 4 (14) n (%) | Asthenia (treatment‐related AE) (Overall (N = 28), Any Grade): 7 (25) n (%) | Decreased appetite (treatment‐related AE) (Overall (N = 28), Any Grade): 9 (32) n (%) | Diarrhea (treatment‐related AE) (Overall (N = 28), Any Grade): 13 (46) n (%) | Dry mouth (treatment‐related AE) (Overall (N = 28), Any Grade): 3 (11) n (%) | Dysgeusia (treatment‐related AE) (Overall (N = 28), Any Grade): 5 (18) n (%) | Dyspnea (treatment‐related AE) (Overall (N = 28), Any Grade): 3 (11) n (%) | Fatigue (treatment‐related AE) (Overall (N = 28), Any Grade): 18 (64) n (%) | Hyperglycemia (treatment‐related AE) (Overall (N = 28), Any Grade): 12 (43) n (%) | Increased glycosylated hemoglobin (treatment‐related AE) (Overall (N = 28), Any Grade): 4 (14) n (%) | Mucositis (treatment‐related AE) (Overall (N = 28), Any Grade): 11 (39) n (%) | Nausea (treatment‐related AE) (Overall (N = 28), Any Grade): 14 (50) n (%) | Pruritus (treatment‐related AE) (Overall (N = 28), Any Grade): 4 (14) n (%) | Rash (treatment‐related AE) (Overall (N = 28), Any Grade): 7 (25) n (%) | Rash pruritic (treatment‐related AE) (Overall (N = 28), Any Grade): 3 (11) n (%) | Thrombocytopenia (treatment‐related AE) (Overall (N = 28), Any Grade): 3 (11) n (%) | Vomiting (treatment‐related AE) (Overall (N = 28), Any Grade): 9 (32) n (%) | Arthralgia (treatment‐related AE) (Overall (N = 28), Grade ≥3): 1 (4) n (%) | Asthenia (treatment‐related AE) (Overall (N = 28), Grade ≥3): 0 n (%) | Decreased appetite (treatment‐related AE) (Overall (N = 28), Grade ≥3): 0 n (%) | Diarrhea (treatment‐related AE) (Overall (N = 28), Grade ≥3): 1 (4) n (%) | Dry mouth (treatment‐related AE) (Overall (N = 28), Grade ≥3): 0 n (%) | Dysgeusia (treatment‐related AE) (Overall (N = 28), Grade ≥3): 0 n (%) | Dyspnea (treatment‐related AE) (Overall (N = 28), Grade ≥3): 0 n (%) | Fatigue (treatment‐related AE) (Overall (N = 28), Grade ≥3): 2 (7) n (%) | Hyperglycemia (treatment‐related AE) (Overall (N = 28), Grade ≥3): 5 (18) n (%) | Increased glycosylated hemoglobin (treatment‐related AE) (Overall (N = 28), Grade ≥3): 0 n (%) | Mucositis (treatment‐related AE) (Overall (N = 28), Grade ≥3): 2 (7) n (%) | Nausea (treatment‐related AE) (Overall (N = 28), Grade ≥3): 0 n (%) | Pruritus (treatment‐related AE) (Overall (N = 28), Grade ≥3): 0 n (%) | Rash (treatment‐related AE) (Overall (N = 28), Grade ≥3): 2 (7) n (%) | Rash pruritic (treatment‐related AE) (Overall (N = 28), Grade ≥3): 2 (7) n (%) | Thrombocytopenia (treatment‐related AE) (Overall (N = 28), Grade ≥3): 0 n (%) | Vomiting (treatment‐related AE) (Overall (N = 28), Grade ≥3): 0 n (%) | Dose interruptions (Total): 22 | treatment‐related AE: asthenia (all patients, any grade): 25% | treatment‐related AE: decreased appetite (all patients, any grade): 32% | treatment‐related AE: fatigue (all patients, any grade): 64% | treatment‐related AE: nausea (all patients, any grade): 50% | treatment‐related AE: rash (all patients, any grade): 25% | treatment‐related AE: vomiting (all patients, any grade): 32% | treatment‐related AE: hyperglycemia (all patients, grade ≥3): 18% | patients requiring dose interruptions (at the MTD (45 mg/d)): 55.6% | patients requiring dose reductions (at the MTD (45 mg/d)): 11.1% | treatment‐related hyperglycemia, number of patients (grade ≥3, 30‐mg/d cohort): 2 n | treatment‐related hyperglycemia, number of patients (grade ≥3, 45‐mg/d cohort): 1 n | treatment‐related hyperglycemia, number of patients (grade ≥3, 60‐mg/d cohort): 2 n | maximum tolerated dosage (MTD) (oral daily dosing, 28‐day cycles): 45 mg/day | median time to dose reduction (overall): 25 days | increases in glucose, insulin, and C‐peptide levels (patients receiving doses ≥30 mg/d): dose‐dependent | patients with dose‐limiting toxicities (treatment cycle 1, all cohorts): Four
